The source made the active and inactive calls. The calls are words filed in the database; no cut-off is given here.
What was measured:
Cytochrome P450 3A4 [1] = molecular target: T1, Cytochrome P450 3A4 (Homo sapiens, UniProt P08684); assay: Drug metabolism assessed as human recombinant CYP3A4-mediated (1-(5-fluoro-4-hydroxypentyl)-1H-indol-3-yl)(naphthalen-1-yl)methanone formation at 10 uM after 90 mins by LC-MS/MS analysis; assay type: ADME; conditions: recombinant enzyme, 1.5 h
Procedure, shortened: (§1)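 Recombinant human CYP2E1 or CYP3A4 (2 pmol) incubated with substrate at 10 μM final, dried from ethanol. Buffer 0.1 M KPO4 pH 7.4 with NADPH-regenerating system, which starts the reaction. 90 min at 37°C, triplicate, with no-substrate, no-protein and no-NADPH controls. Stopped with ethanol, centrifuged, and metabolites quantified by LC-MS/MS.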

[2] = molecular target: Cannabinoid receptor 1 (Mus musculus) (UniProt P47746); assay: Activation of CB1 receptor in B6SJL mouse brain membrane assessed as [35S]-GTPgammaS binding at 10 uM after 30 mins by liquid scintillation spectrophotometric analysis; assay type: functional, cell membranes
Chain of Cannabinoid receptor 1 (Mus musculus) (P47746 whole entry): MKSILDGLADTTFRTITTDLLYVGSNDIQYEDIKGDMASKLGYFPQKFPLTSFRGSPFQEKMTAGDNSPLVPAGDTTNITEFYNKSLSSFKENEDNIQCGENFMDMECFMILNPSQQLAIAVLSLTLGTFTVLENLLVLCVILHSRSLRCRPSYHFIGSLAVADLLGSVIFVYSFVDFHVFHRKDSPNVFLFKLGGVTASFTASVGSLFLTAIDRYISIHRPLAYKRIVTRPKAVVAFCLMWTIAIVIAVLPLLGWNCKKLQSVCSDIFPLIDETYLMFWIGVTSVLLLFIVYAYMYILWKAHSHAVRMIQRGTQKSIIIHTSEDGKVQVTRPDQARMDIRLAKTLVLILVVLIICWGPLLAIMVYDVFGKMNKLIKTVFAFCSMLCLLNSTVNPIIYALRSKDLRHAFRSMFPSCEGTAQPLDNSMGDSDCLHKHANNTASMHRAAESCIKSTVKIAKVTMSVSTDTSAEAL
Procedure, shortened: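 Mouse brain membrane homogenate (25 μg; whole B6SJL brains, pooled, Dounce-homogenised, spun 40,000g three times). Incubated with […], 0.1 nM [35S]GTPγS in 20 mM HEPES, 10 mM MgCl2, 100 mM NaCl, 20 U/l adenosine deaminase, 0.05% BSA, 30 min at 30°C, triplicate. Nonspecific binding with 10 μM unlabelled GTPγS. Stopped by GF/B filtration; filters counted by scintillation.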

Cytochrome P450 2E1 [3] = molecular target: T2, Cytochrome P450 2E1 (Homo sapiens, UniProt P05181); assay: Drug metabolism assessed as human recombinant CYP2E1-mediated (1-(5-fluoro-4-hydroxypentyl)-1H-indol-3-yl)(naphthalen-1-yl)methanone formation at 10 uM after 90 mins by LC-MS/MS analysis; assay type: ADME; conditions: recombinant enzyme, 1.5 h; procedure, shortened: as §1
T2 sequence (P05181 whole entry): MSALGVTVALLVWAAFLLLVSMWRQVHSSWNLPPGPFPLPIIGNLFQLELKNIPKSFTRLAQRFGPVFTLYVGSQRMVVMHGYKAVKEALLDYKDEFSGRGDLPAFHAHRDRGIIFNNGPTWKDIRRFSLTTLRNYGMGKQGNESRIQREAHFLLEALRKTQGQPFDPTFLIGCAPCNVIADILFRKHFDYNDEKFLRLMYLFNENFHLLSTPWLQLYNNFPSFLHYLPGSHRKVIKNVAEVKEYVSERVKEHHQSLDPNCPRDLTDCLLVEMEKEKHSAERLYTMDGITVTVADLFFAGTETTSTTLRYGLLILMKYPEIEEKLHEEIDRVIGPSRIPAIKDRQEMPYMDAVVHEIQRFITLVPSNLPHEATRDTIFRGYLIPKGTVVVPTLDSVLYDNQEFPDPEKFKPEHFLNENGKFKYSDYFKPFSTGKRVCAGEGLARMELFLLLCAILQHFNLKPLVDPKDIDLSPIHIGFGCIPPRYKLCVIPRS

Cytochrome P450 3A4 [4] = molecular target: T1, Cytochrome P450 3A4; assay: Drug metabolism assessed as human recombinant CYP3A4-mediated 5-(3-(1-naphthoyl)-1H-indol-1-yl)pentanoic acid formation at 10 uM after 90 mins by LC-MS/MS analysis; assay type: ADME; conditions: recombinant enzyme, 1.5 h; procedure, shortened: as §1
Cannabinoid receptor 1 = Cannabinoid receptor 1 (Mus musculus, UniProt P47746); assay: Displacement of [3H]CP-55,940 from CB1 receptor in B6SJL mouse brain membrane after 90 mins by liquid scintillation spectrophotometric analysis; assay type: cell membranes
Chain of Cannabinoid receptor 1 (P47746 whole entry): as the sequence (P47746 whole entry) above
Procedure, shortened: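 B6SJL mouse brain membranes (50 μg) with 0.2 nM [3H]CP-55,940 and competitor at 0.1 nM–10 μM. Buffer 5 mM MgCl2, 50 mM Tris, 0.05% BSA; 90 min at room temperature, triplicate. Nonspecific binding set with 10 μM WIN-55,212-2. Filtered on GF/B, washed with Tris/BSA, counted by scintillation. Specific binding given as % of vehicle.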

Cytochrome P450 2E1 [5] = molecular target: T2, Cytochrome P450 2E1; assay: Drug metabolism assessed as human recombinant CYP2E1-mediated (1-(5-hydroxypentyl)-1H-indol-3-yl)(naphthalen-1-yl)methanone formation at 10 uM after 90 mins by LC-MS/MS analysis; assay type: ADME; conditions: recombinant enzyme, 1.5 h; procedure, shortened: as §1
[6] = Drug metabolism in human urine assessed as (1-(5-fluoro-4-hydroxypentyl)-1H-indol-3-yl)(naphthalen-1-yl)methanone formation by LC-MS/MS analysis; assay type: ADME, tissue-based
Procedure, shortened: (§2)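 Urine from suspected users (40 μl) incubated with or without β-glucuronidase (1.6 U/μl final) in 0.1 M sodium acetate pH 5.0, 60 min at 37°C with shaking. Analysed by positive-ESI LC-MS/MS against standards matrix-matched in blank pooled human urine, with confirmation by enhanced product ion spectra.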

[7] = Drug metabolism in human urine assessed as (1-(5-hydroxypentyl)-1H-indol-3-yl)(naphthalen-1-yl)methanone formation by LC-MS/MS analysis; assay type: ADME, tissue-based; procedure, shortened: as §2
[8] = Drug metabolism in human urine assessed as 5-(3-(1-naphthoyl)-1H-indol-1-yl)pentanoic acid formation by LC-MS/MS analysis; assay type: ADME, tissue-based; procedure, shortened: as §2
Cytochrome P450 2E1 [9] = molecular target: T2, Cytochrome P450 2E1; assay: Drug metabolism assessed as human recombinant CYP2E1-mediated 5-(3-(1-naphthoyl)-1H-indol-1-yl)pentanoic acid formation at 10 uM after 90 mins by LC-MS/MS analysis; assay type: ADME; conditions: recombinant enzyme, 1.5 h; procedure, shortened: as §1
[10] = molecular target: Cannabinoid receptor 1 (Mus musculus) (UniProt P47746); assay: Activation of CB1 receptor in B6SJL mouse brain membrane assessed as [35S]-GTPgammaS binding at 10 uM after 30 mins by liquid scintillation spectrophotometric analysis in presence of O-2050; assay type: functional, cell membranes
Cytochrome P450 3A4 [11] = molecular target: T1, Cytochrome P450 3A4; assay: Drug metabolism assessed as human recombinant CYP3A4-mediated (1-(5-hydroxypentyl)-1H-indol-3-yl)(naphthalen-1-yl)methanone formation at 10 uM after 90 mins by LC-MS/MS analysis; assay type: ADME; conditions: recombinant enzyme, 1.5 h; procedure, shortened: as §1
Liver microsome [12] = assay: Drug metabolism in human liver microsomes assessed as intrinsic clearance per mg protein treated with JWH-018; assay type: ADME
Liver microsome [13] = assay: Drug level in human liver microsomes treated with JWH-018 at 10 uM after 20 mins by LC-MS/MS analysis; assay type: ADME
Procedure, shortened: (§3)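 Pooled human liver microsomes (75 μg) incubated with 10 μM substrate in 0.1 M KPO4 pH 7.4 with NADPH-regenerating system at 37°C. Reaction stopped with ethanol, centrifuged. Analytes quantified by positive-ESI LC-MS/MS against standards matrix-matched in reaction mixture, with confirmation by SRM-triggered enhanced product ion spectra library matching.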

Liver microsome [14] = assay: Drug metabolism in human liver microsomes assessed as intrinsic clearance per mg protein treated with AM2201; assay type: ADME
Cytochrome b5 = Cytochrome b5 (Homo sapiens, UniProt P00167); assay: Drug metabolism assessed as cytochrome b5 (unknown origin)-mediated compound formation treated with JWH-018 at 10 uM after 90 mins by LC-MS/MS analysis in presence of oxidoreductase; assay type: ADME; conditions: 1.5 h
Chain of Cytochrome b5 (P00167 whole entry): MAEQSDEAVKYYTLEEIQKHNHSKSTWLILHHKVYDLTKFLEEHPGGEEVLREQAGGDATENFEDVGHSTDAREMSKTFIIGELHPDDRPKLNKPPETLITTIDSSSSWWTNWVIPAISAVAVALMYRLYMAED

Cytochrome P450 1A2 [15] = molecular target: T3, Cytochrome P450 1A2 (Homo sapiens, UniProt P05177); assay: Drug metabolism assessed as intrinsic clearance for human recombinant CYP1A2-mediated compound formation per nmol protein treated with JWH-018 at 10 uM after 90 mins; assay type: ADME; conditions: recombinant enzyme, 1.5 h
T3 sequence (P05177 whole entry): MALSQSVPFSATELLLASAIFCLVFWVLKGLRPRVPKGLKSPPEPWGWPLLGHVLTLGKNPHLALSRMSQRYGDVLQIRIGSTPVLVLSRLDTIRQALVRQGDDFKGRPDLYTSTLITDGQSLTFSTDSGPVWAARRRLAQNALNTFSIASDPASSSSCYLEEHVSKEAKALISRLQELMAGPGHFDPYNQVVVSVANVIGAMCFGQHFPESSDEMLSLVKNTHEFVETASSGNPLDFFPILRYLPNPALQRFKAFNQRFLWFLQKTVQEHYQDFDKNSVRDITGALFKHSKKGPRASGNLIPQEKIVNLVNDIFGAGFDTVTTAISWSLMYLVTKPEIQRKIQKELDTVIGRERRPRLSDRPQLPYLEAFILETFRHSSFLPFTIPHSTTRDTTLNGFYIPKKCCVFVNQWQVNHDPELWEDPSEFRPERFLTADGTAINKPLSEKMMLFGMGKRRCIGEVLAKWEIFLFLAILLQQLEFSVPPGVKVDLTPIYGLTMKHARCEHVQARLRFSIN

[16] = Drug level in human urine treated with JWH-018 by LC-MS/MS analysis; assay type: ADME, tissue-based; procedure, shortened: as §2
Cytochrome P450 2C19 [17] = molecular target: T4, Cytochrome P450 2C19 (Homo sapiens, UniProt P33261); assay: Drug metabolism assessed as intrinsic clearance for human recombinant CYP2C19-mediated compound formation per nmol protein treated with JWH-018 at 10 uM after 90 mins; assay type: ADME; conditions: recombinant enzyme, 1.5 h
T4 sequence (P33261 whole entry): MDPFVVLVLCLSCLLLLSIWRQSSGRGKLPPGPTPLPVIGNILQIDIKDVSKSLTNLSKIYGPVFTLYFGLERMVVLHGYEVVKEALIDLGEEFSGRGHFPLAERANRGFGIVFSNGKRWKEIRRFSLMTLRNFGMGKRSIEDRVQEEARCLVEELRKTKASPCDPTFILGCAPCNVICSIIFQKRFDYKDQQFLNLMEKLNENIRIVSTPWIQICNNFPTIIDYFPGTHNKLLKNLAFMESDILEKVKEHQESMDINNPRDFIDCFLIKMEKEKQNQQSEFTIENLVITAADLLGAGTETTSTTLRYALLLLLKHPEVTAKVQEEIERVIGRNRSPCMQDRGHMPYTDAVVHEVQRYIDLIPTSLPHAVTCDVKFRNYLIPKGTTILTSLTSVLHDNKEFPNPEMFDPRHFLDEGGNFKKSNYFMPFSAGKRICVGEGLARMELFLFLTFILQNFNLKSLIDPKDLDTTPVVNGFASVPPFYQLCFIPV

Cytochrome P450 2D6 [18] = molecular target: T5, Cytochrome P450 2D6 (Homo sapiens, UniProt P10635); assay: Drug metabolism assessed as intrinsic clearance for human recombinant CYP2D6-mediated compound formation per nmol protein treated with JWH-018 at 10 uM after 90 mins; assay type: ADME; conditions: recombinant enzyme, 1.5 h
T5 sequence (P10635 whole entry): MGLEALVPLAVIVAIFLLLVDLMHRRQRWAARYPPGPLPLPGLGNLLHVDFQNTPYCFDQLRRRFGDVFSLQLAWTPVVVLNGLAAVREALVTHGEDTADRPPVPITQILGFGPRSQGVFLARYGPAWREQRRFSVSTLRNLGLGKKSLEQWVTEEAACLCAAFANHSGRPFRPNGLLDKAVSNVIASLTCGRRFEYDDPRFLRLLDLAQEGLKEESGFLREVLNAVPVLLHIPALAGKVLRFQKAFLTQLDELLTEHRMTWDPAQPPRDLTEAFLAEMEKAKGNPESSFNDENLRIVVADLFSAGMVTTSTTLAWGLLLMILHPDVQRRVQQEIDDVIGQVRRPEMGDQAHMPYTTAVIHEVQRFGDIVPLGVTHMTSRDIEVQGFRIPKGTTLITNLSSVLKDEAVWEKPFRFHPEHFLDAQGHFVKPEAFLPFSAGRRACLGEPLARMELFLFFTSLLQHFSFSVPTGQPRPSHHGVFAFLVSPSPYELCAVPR

Cytochrome P450 2C9 [19] = molecular target: T6, Cytochrome P450 2C9 (Homo sapiens, UniProt P11712); assay: Drug metabolism assessed as intrinsic clearance for human recombinant CYP2C9-mediated compound formation per nmol protein treated with JWH-018 at 10 uM after 90 mins; assay type: ADME; conditions: recombinant enzyme, 1.5 h
T6 sequence (P11712 whole entry): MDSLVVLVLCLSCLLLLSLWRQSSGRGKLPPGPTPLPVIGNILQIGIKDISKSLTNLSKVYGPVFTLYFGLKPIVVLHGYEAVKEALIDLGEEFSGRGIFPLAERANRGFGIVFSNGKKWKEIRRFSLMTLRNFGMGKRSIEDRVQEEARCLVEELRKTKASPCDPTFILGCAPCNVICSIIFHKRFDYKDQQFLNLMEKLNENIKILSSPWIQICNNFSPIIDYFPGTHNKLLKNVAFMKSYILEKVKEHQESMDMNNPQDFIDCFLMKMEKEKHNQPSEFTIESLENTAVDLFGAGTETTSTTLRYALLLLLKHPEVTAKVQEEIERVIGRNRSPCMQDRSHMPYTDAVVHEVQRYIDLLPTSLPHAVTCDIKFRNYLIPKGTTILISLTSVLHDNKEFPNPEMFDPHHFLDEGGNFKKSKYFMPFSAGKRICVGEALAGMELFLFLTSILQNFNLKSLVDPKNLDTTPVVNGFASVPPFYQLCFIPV

Cytochrome P450 2C9 [20] = molecular target: T6, Cytochrome P450 2C9; assay: Drug metabolism assessed as intrinsic clearance for human recombinant CYP2C9-mediated compound formation per nmol protein treated with AM2201 at 10 uM after 90 mins; assay type: ADME; conditions: recombinant enzyme, 1.5 h
Cytochrome P450 2C19 [21] = molecular target: T4, Cytochrome P450 2C19; assay: Drug metabolism assessed as intrinsic clearance for human recombinant CYP2C19-mediated compound formation per nmol protein treated with AM2201 at 10 uM after 90 mins; assay type: ADME; conditions: recombinant enzyme, 1.5 h
Cytochrome P450 2D6 [22] = molecular target: T5, Cytochrome P450 2D6; assay: Drug metabolism assessed as intrinsic clearance for human recombinant CYP2D6-mediated compound formation per nmol protein treated with AM2201 at 10 uM after 90 mins; assay type: ADME; conditions: recombinant enzyme, 1.5 h
Cytochrome P450 1A2 [23] = molecular target: T3, Cytochrome P450 1A2; assay: Drug metabolism assessed as intrinsic clearance for human recombinant CYP1A2-mediated compound formation per nmol protein treated with AM2201 at 10 uM after 90 mins; assay type: ADME; conditions: recombinant enzyme, 1.5 h
Liver microsome [24] = assay: Drug level in human liver microsomes treated with AM2201 at 10 uM after 20 mins by LC-MS/MS analysis; assay type: ADME; procedure, shortened: as §3

T1 sequence (P08684 whole entry): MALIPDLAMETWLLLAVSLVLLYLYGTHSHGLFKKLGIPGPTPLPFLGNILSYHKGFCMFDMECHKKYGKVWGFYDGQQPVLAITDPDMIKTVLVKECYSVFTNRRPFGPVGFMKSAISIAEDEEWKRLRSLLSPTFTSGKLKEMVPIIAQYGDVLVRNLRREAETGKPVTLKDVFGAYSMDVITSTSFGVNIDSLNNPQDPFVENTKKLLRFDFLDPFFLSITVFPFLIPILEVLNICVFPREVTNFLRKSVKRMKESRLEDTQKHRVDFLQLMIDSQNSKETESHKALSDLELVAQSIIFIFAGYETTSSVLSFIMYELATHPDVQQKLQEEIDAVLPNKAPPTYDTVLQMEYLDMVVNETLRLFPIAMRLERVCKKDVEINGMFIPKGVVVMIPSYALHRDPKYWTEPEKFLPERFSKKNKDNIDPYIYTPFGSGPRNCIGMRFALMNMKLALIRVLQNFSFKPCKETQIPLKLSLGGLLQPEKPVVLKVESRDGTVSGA

SMILES | Activity [2] | Ki (Cannabinoid receptor 1) [nM] | Activity [10] | CLH (Liver microsome [12]) [µL/min/mg] | Drug metabolism (Liver microsome [13]) | CLH (Liver microsome [14]) [µL/min/g] | CL (Cytochrome P450 1A2 [15]) [µL/min] | Drug metabolism [16] | CL (Cytochrome P450 2C19 [17]) [µL/min] | CL (Cytochrome P450 2D6 [18]) [µL/min] | CL (Cytochrome P450 2C9 [19]) [µL/min] | also measured
O=C(c1cccc2ccccc12)c1cn(CCCCCF)c2ccccc12 | Active | 0.395 | inactive | – | – | – | – | – | – | – | – | Drug metabolism (Cytochrome P450 3A4 [1]): metabolite_not_detected; Drug metabolism (Cytochrome P450 2E1 [3]): metabolite_not_detected; Drug metabolism (Cytochrome P450 3A4 [4]): metabolite_not_detected; Drug metabolism (Cytochrome P450 2E1 [5]): metabolite_not_detected; Drug metabolism [6]: metabolite_detected; Drug metabolism [7]: metabolite_detected; Drug metabolism [8]: metabolite_detected; Drug metabolism (Cytochrome P450 2E1 [9]): metabolite_not_detected; Drug metabolism (Cytochrome P450 3A4 [11]): metabolite_not_detected
CCCCCn1cc(C(=O)c2cccc3ccccc23)c2ccc(O)cc21 | – | – | – | 1 | metabolite_detected | 0 | – | – | – | – | – | Drug metabolism (Cytochrome b5): metabolite_detected
CC(O)CCCn1cc(C(=O)c2cccc3ccccc23)c2ccccc21 (centres undefined) | Active | 15.4 | inactive | 0.574 | – | – | 306 | metabolite_detected | 48.7 | 13.4 | 375 | –
CCCCCCC(C)(C)c1ccc([C@@H]2C[C@H](O)CC[C@H]2CCCO)c(O)c1 | Active | – | inactive | – | – | – | – | – | – | – | – | –
CCCCCn1cc(C(=O)c2cccc3ccccc23)c2cc(O)ccc21 | – | – | – | 0.52 | metabolite_detected | 0 | – | – | – | – | – | –
O=C(O)CCCCn1cc(C(=O)c2cccc3ccccc23)c2ccccc21 | inactive | > 10000 | – | 0 | – | 0.6 | 23 | metabolite_detected | 0 | 0 | 0 | CL (Cytochrome P450 2C9 [20]): 111 µL/min; CL (Cytochrome P450 2C19 [21]): 28 µL/min; CL (Cytochrome P450 2D6 [22]): 0.371 µL/min; CL (Cytochrome P450 1A2 [23]): 89 µL/min; Drug metabolism (Liver microsome [24]): 4.7 ng/mL

From ChEMBL document CHEMBL3526105, “Cytochrome P450-mediated oxidative metabolism of abused synthetic cannabinoids found in K2/Spice: identification of novel cannabinoid receptor ligands” (Drug Metab Dispos, 2012)
